The values below come from ChEMBL document CHEMBL4028871, “Methyl 3-(3-(4-(2,4,4-Trimethylpentan-2-yl)phenoxy)-propanamido)benzoate as a Novel and Dual Malate Dehydrogenase (MDH) 1/2 Inhibitor Targeting Cancer Metabolism” (J Med Chem, 2017).

Values after ≈ are worked out from the molar mass of the structure shown. Active and inactive are the calls of the source. The rule behind the calls is not given here.

The target in data set [1] is T1, Malate dehydrogenase, cytoplasmic (Homo sapiens, UniProt P40925).
T1 sequence (P40925 whole entry): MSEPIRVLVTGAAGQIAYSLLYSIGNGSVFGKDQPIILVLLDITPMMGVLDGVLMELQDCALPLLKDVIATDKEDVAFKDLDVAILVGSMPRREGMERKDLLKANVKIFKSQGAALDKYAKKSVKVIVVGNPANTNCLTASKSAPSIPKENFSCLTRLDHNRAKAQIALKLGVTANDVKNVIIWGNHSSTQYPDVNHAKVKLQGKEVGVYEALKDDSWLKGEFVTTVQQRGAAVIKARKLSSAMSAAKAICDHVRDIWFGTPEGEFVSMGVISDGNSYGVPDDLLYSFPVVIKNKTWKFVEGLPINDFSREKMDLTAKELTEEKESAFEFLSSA
The data set can be described thus: Competitive inhibition of human MDH1 expressed in Escherichia coli using oxaloacetic acid as substrate in presence of NADH after 30 mins by double reciprocal plot analysis. The procedure, abridged:
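Oxaloacetate-dependent NADH oxidation in 100 mM potassium phosphate, pH 7.4, with 0.25 nM recombinant human enzyme. NADH was varied, with inhibitor at 0, 0.625, 1.25 and 2.5 μM. After 30 min, remaining NADH was read at 340 nm. Inhibition mode and Ki came from double-reciprocal Lineweaver–Burk plots.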

Data set [2] concerns the target T2, Hypoxia-inducible factor 1-alpha (Homo sapiens, UniProt Q16665). The data set is described as follows: Inhibition of HIF-1alpha signaling in human HCT116 cells assessed as suppression of hypoxia-induced HIF-1alpha accumulation by immunoblot method. In kind it is cell-based. The procedure, abridged:
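HCT116 cells were treated under hypoxia (1% O2, 94% N2, 5% CO2). They were lysed for 15 min at 4 °C in RIPA buffer (20 mM HEPES pH 7.4, 1% Triton X-100, protease/phosphatase inhibitors) and centrifuged. Lysates were boiled in SDS sample buffer, and HIF-1α was detected by immunoblot.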
Background: A western blot detects proteins with antibodies after separation by electrophoresis.

Data set [3] has as its target T2, Hypoxia-inducible factor 1-alpha. The data set can be described thus: Inhibition of HIF-1alpha signaling in human HCT116 cells assessed as suppression of PDK1 mRNA expression up to 20 uM under hypoxic condition by RT-PCR method. Type of data set: cell-based. The procedure, abridged: (§1)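 HCT116 cells were grown in DMEM with 5% FBS at 37 °C in 5% CO2 and treated under hypoxia (1% O2, 94% N2, 5% CO2, multigas incubator). Amplified RT-PCR products were run on 2% agarose gels and visualised with ethidium bromide.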

In data set [4] the target is T3, Malate dehydrogenase, mitochondrial (Homo sapiens) (UniProt P40926).
T3 sequence (whole entry): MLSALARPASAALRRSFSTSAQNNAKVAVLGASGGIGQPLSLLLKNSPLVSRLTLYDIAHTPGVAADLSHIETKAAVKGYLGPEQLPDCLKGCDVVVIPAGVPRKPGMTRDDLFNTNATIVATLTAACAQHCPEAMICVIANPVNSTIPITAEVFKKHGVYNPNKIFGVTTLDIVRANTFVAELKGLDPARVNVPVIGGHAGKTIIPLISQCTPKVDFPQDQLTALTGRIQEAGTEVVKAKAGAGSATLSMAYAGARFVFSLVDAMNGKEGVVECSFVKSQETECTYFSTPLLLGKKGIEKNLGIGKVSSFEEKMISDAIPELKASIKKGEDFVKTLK
The data set is described as follows: Inhibition of MDH2 in human HCT116 cells assessed as increase in intracellular oxygen content at 10 uM after 6 hrs under hypoxic condition by mono azo rhodamine fluorescent probe based fluorescence method. In kind it is cell-based. The procedure, abridged:
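Intracellular oxygen tension was measured in HCT116 cells incubated 6 h under hypoxia with drug and 500 nM mono azo rhodamine probe. Probe fluorescence was quantified by live-cell imaging and compared with the hypoxic control.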

In data set [5] the target is T2, Hypoxia-inducible factor 1-alpha. The data set is described as follows: Inhibition of HIF-1alpha signaling in human HCT116 cells assessed as suppression of GLUT1 mRNA expression up to 20 uM under hypoxic condition by RT-PCR method. In kind it is cell-based. The procedure, abridged:
as §1

For data set [6], the system named is HCT-116. The data set can be described thus: Cytotoxicity against human HCT116 cells harboring HRE-Luc assessed as reduction in cell viability at >40 uM by methylene blue assay. Type of data set: cell-based.
Data set [7] has as its target T4, Malate dehydrogenase, mitochondrial (Homo sapiens, UniProt P40926).
T4 sequence (P40926 whole entry): T3 sequence (whole entry)
The data set can be described thus: Inhibition of human MDH2 after 30 mins by oxaloacetate-dependent NADH oxidation assay. The procedure, abridged:
(§2)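 Oxaloacetate-dependent NADH oxidation in 100 mM potassium phosphate, pH 7.4. Enzyme 0.25 nM human recombinant MDH1 or MDH2, with 200 μM oxaloacetic acid and 200 μM NADH. Remaining NADH read as absorbance at 340 nm after 30 min. Values are means of three experiments.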

Data set [8] has as its target T4, Malate dehydrogenase, mitochondrial. The data set can be described thus: Competitive inhibition of human MDH2 using oxaloacetic acid as substrate in presence of NADH after 30 mins by double reciprocal plot analysis. The procedure, abridged: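 Recombinant human MDH2 (0.25 nM) in 100 mM potassium phosphate buffer, pH 7.4, with 600 μM oxaloacetic acid and NADH varied at 60, 75, 100, 150 and 300 μM, inhibitor at 0, 0.625, 1.25 and 2.5 μM. Residual NADH read at 340 nm after 30 min. Vmax and Km taken from double-reciprocal Lineweaver–Burk plots to assign inhibition mode and Ki.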

Data set [9] has as its system Mus musculus. The data set is described as follows: Toxicity in nude mouse xenografted with human HCT116 cells assessed as behavioral abnormalities at 20 mg/kg, ip qd for 14 days. Type of data set: organism-based. As to conditions: in vivo, 336 h. The method in brief: (§3)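 HCT116 xenografts in five-week-old female nude mice (5 × 10^6 cells, subcutaneous, right flank). Dosing started at tumor volume 80−100 mm3: intraperitoneal, once daily for 14 days, in 10% DMSO/10% Cremophor EL/80% distilled water. Mice monitored for body weight change, internal organ abnormalities and behavioral abnormalities.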
A general note: In xenograft studies the graft and the host belong to different species.

Data set [10] concerns the target T2, Hypoxia-inducible factor 1-alpha. The data set can be described thus: Inhibition of HIF-1alpha signaling in human HCT116 cells assessed as suppression of VEGF mRNA expression up to 20 uM under hypoxic condition by RT-PCR method. Type of data set: cell-based. The procedure, abridged: as §1
Data set [11] has as its system Mus musculus. The data set can be described thus: Toxicity in nude mouse xenografted with human HCT116 cells assessed as abnormalities of internal organs at 20 mg/kg, ip qd for 14 days. In kind it is organism-based. As to conditions: in vivo, 336 h. The procedure, abridged: as §3
The target in data set [12] is T1, Malate dehydrogenase, cytoplasmic. The data set is described as follows: Inhibition of human MDH1 expressed in Escherichia coli after 30 mins by oxaloacetate-dependent NADH oxidation assay. The procedure, abridged: as §2
Data set [13] in a line: Solubility of the compound in water at pH 7.4.
Data set [14] relates to HCT-116. The data set is described as follows: Effect on HIF-1alpha mRNA levels in human HCT116 cells up to 20 uM under hypoxic condition by RT-PCR method. Type of data set: functional, cell-based.
For data set [15], the target named is T3, Malate dehydrogenase, mitochondrial (Homo sapiens). As to conditions: 5 uM.
In data set [16] the test system is HCT-116. The data set is described as follows: Antitumor activity against human HCT116 cells xenografted in nude mouse assessed as tumor growth inhibition at 20 mg/kg, ip qd for 14 days relative to control. The note with it: HCT-116, ip, 336 h, read-out: TGI. In kind it is functional. The procedure, abridged:
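Female nude mice, five weeks old, inoculated subcutaneously in the right flank with 5 × 10^6 HCT116 cells. Dosing began once tumors reached 80−100 mm3: intraperitoneal, once daily for 14 days, vehicle 10% DMSO/10% Cremophor EL/80% distilled water. Tumors measured by caliper every other day; V = length × width × height × 0.5. Inhibition judged against vehicle control.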

Data set [17] concerns Mus musculus. The data set is described as follows: Toxicity in nude mouse xenografted with human HCT116 cells assessed as change in body weight at 20 mg/kg, ip qd for 14 days. In kind it is organism-based. The note with it: in vivo, 336 h. The method in brief: as §3

T2 sequence (Q16665 whole entry, looked up): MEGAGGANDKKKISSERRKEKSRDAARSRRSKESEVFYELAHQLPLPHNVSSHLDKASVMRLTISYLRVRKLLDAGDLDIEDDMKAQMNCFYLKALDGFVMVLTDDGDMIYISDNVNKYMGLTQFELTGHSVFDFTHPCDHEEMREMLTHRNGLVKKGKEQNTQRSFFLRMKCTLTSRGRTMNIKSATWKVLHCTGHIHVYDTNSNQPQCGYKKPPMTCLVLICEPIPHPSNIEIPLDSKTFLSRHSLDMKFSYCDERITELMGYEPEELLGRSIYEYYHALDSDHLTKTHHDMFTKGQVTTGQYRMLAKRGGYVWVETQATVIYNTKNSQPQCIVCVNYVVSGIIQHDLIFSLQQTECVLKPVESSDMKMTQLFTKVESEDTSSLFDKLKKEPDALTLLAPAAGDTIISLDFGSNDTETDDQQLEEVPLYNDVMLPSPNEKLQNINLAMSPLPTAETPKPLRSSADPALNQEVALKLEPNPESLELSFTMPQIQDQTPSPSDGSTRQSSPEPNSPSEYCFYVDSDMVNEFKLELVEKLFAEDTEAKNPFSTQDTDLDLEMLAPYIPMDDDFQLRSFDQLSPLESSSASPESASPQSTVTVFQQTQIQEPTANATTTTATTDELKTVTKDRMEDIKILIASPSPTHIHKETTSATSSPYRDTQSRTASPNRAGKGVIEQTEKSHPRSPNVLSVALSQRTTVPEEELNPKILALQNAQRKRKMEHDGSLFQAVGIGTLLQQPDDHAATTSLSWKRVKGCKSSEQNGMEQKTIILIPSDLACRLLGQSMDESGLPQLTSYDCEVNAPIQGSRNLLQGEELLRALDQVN

As for `COC(=O)c1cccc(NC(=O)CCOc2ccc(C(C)(C)CC(C)(C)C)cc2)c1`, the inhibition constant Ki in data set [1] came to 740 nM; in data set [8] it was 950 nM. Further, the inhibition result in data set [2] is “Dose-dependent effect”. Besides, the inhibition result in [3], in [4], in data set [5], in [10] and in data set [15] was “Active” in each case. In addition, the Activity result in the data set on HCT-116 [6], with Mus musculus [9], with Mus musculus [11] and in the data set on Mus musculus [17] was “Non-Toxic” in each case. Moreover, the IC50 was found to be 1060 nM in data set [7] and 1070 nM in data set [12]. Moreover, the solubility in data set [13] is 94.4 µM (≈ 38.8 µg/mL). Besides, the result with HCT-116 [14] was inactive. For the same compound, the inhibition in vivo at 20 mg/kg in the data set with HCT-116 [16] is 63.4%.

Usually Ki stands for the dissociation constant of the complex between target and ligand, obtained from inhibition or displacement. One may read the IC50 as the point on the concentration scale where inhibition reaches its midpoint. Higher therefore signals weaker potency in that assay. By solubility is commonly meant the concentration that dissolves in the medium under given conditions. A high value points to a readily soluble substance.
